# According to ChEMBL document CHEMBL4665634, “Inhibiting Aβ toxicity in Alzheimer's disease by a pyridine amine derivative” (Eur J Med Chem, 2019):
# Activity calls are given as the source filed them. No cut-off for these calls is given here.
# How the values were obtained:
# [1] = system: Caenorhabditis elegans; assay: Reduction in amy-1 mRNA expression in Caenorhabditis elegans CL4176 at 50 to 100 uM after 48 hrs by qRT-PCR analysis; assay type: functional; conditions: dose microM 50-100, time 48.0 hrs
# Procedure, shortened: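 CL4176 worms treated with compound at 25 °C for 48 h (50, 100 µM for amy-1). RNA extracted with Trizol, cDNA made, EvaGreen qRT-PCR run for 40 cycles (95 °C 5 s, 60 °C 5 s). Normalized to ama-1 by the 2^−ΔΔCt method. Three independent preparations, samples in triplicate.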
# [2] = system: Caenorhabditis elegans; assay: Reduction in less than 55 kDa amyloid beta species expression in Caenorhabditis elegans CL4176 at 50 uM after 48 hrs by Western blot analysis; assay type: functional
# Procedure, shortened: (§1)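 CL4176 raised on plates with compound (50 µM) at 15 °C to L3, then kept at 25 °C for 2 days. Worms sonicated in 0.1 M phosphate buffer, 16 µg protein run on 12% SDS-PAGE and blotted to PVDF. Probed with 6E10 (1:1000) and HRP anti-mouse secondary, with β-actin as the loading control.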
# [3] = system: Caenorhabditis elegans; assay: Induction of HSP expression in Caenorhabditis elegans; assay type: functional
# [4] = molecular target: T1, Amyloid-beta precursor protein (Homo sapiens, UniProt P05067); assay: Inhibition of amyloid beta (1 to 42)-induced paralysis in transgenic Caenorhabditis elegans GMC101 L3 expressing human amyloid beta (1 to 42) assessed as reduction in fluorescence intensity at 100 uM incubated for 2 days by fluorescence based confocal microscopic analysis relative to control; conditions: time 2.0 day
# T1 sequence (P05067 whole entry): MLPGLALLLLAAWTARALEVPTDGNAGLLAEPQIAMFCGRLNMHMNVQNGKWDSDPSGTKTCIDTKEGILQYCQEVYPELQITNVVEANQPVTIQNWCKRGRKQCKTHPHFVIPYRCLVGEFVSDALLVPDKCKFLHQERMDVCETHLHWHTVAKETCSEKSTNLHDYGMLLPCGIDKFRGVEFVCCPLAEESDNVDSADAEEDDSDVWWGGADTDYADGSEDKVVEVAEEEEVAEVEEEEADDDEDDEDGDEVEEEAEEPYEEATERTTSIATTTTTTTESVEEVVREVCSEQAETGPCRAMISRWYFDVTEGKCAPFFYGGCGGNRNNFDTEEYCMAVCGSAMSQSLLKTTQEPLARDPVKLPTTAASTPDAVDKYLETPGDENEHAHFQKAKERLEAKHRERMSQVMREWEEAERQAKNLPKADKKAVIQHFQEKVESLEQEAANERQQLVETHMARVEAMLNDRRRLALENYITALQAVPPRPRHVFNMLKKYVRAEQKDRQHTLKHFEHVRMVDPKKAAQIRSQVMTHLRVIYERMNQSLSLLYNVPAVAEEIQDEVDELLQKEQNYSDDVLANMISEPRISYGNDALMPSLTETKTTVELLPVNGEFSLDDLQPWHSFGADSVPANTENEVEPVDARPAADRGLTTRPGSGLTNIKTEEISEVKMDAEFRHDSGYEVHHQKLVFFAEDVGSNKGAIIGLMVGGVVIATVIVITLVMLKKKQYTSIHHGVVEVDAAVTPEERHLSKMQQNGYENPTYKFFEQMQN
# Procedure, shortened: (§2)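 GMC101 L3 worms kept on compound plates (50, 100 µM) at 25 °C for 2 days, mounted on 2% agarose pads. GFP imaged by confocal microscopy at ex 488/em 500–530 nm and intensity quantified. Two experiments, 15 worms per group.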
# [5] = molecular target: T1, Amyloid-beta precursor protein; assay: Inhibition of amyloid beta (1 to 42)-induced paralysis in transgenic Caenorhabditis elegans CL4176 expressing human amyloid beta (1 to 42) assessed as paralyzed worms at 100 uM treated for 49 hrs at 25 degreeC by microscopic analysis (reference value: 87 %); parameters: scale not given: the % may be the effect or the level left
# [6] = Inhibition of Cu2+ induced amyloid beta (1 to 40) aggregation assessed as appearance of granule like species at 0.1 to 100 uM incubated for 24 hrs uranyl acetate staining-based by TEM analysis; conditions: dose microM 0.1-100, time 24.0 hrs
# [7] = system: Caenorhabditis elegans; assay: Antioxidant activity in Caenorhabditis elegans CL4176 assessed as effect on juglone-induced ROS level by measuring relative fluorescence intensity at 100 uM and 15 to 25 degreeC after 48 hrs by H2DCF-DA probe based fluorescence assay ( Rvb = 74.23 %); assay type: functional
# [8] = molecular target: T1, Amyloid-beta precursor protein; assay: Inhibition of self-induced amyloid beta (1 to 42) (unknown origin) aggregation assessed as decrease in negative band ellipticity and shift around 230 nm resulting in modulation of amyloid beta (1 to 42) conformation at 80 uM incubated for 24 hrs by circular dichroism spectroscopy
# Procedure, shortened: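 CD spectra taken on Aβ42 (40 µM). Metal ion (ZnCl2 or CuCl2, 40 µM) was preincubated 5 min at room temperature where present, then compound (80 µM) was added and incubated at 37 °C for 24 h. Spectra recorded 190–270 nm in a 1.0 cm quartz cell, bandwidth 0.1 nm, response time 10 s.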
# [9] = system: Caenorhabditis elegans; assay: Reduction in 12 kDa amyloid beta species expression in Caenorhabditis elegans CL4176 at 50 uM after 48 hrs by Western blot analysis; assay type: functional; procedure, shortened: as §1
# [10] = system: PC-12; assay: Cytotoxicity against rat PC-12 cells assessed as reduction in cell viability at 100 uM measured after 48 hrs by MTT assay relative to control; assay type: cell-based; conditions: pc-12, 48 h
# Procedure, shortened: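 PC12 cells differentiated with NGF, then cultured overnight in RPMI-1640 with 10% FBS at 37 °C, 5% CO2. MTT assay with formazan absorbance at 570 nm. Viability = (OD test − blank)/(OD control − blank) × 100%, mean of three replicates.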
# [11] = Inhibition of Cu2+ induced amyloid beta (1 to 40) aggregation assessed as reduction in fluorescence intensity at 20 uM preincubated for 5 mins in presence of CuCl2 followed by compound addition addition and incubated for 24 hrs by Thioflavin T based fluorometric assay
# Procedure, shortened: (§3)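 Aβ40 (20 µM) preincubated with CuCl2 or ZnCl2 (20 µM) for 5 min at room temperature. Compound (20 µM) added, incubated 37 °C for 24 h. ThT (5 µM) added, fluorescence read at ex 450/em 485 nm. Mean ± S.D. of at least three independent experiments.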
# [12] = molecular target: T1, Amyloid-beta precursor protein; assay: Inhibition of self-induced aggregation amyloid beta (1 to 42) (unknown origin) assessed as reduction in fibril formation incubated for 24 hrs by Thioflavin T based fluorometric assay
# Procedure, shortened: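 Aβ42 (20 µM) mixed with compound (0.1–100 µM), with or without Zn2+ (20 µM), in Tris-HCl pH 7.4, incubated at 37 °C for 24 h. ThT (5 µM) added, fluorescence read at ex 450/em 485 nm.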
# [13] = Inhibition of Zn2+ induced amyloid beta (1 to 40) aggregation assessed as reduction in fluorescence intensity at 20 uM preincubated for 5 mins in presence of ZnCl2 followed by compound addition addition and incubated for 24 hrs by Thioflavin T based fluorometric assay; procedure, shortened: as §3
# [14] = molecular target: T1, Amyloid-beta precursor protein; assay: Inhibition of amyloid beta (1 to 42)-induced paralysis in transgenic Caenorhabditis elegans GMC101 expressing human amyloid beta (1 to 42) assessed as paralyzed worms at 200 uM measured after 92 hrs by microscopic analysis relative to control; parameters: scale not given: the % may be the effect or the level left
# [15] = system: Caenorhabditis elegans; assay: Protection against oligomycin-induced mitochondrial stress in Caenorhabditis elegans CL4176 assessed as effect oxygen consumption rate at 100 uM after 48 hrs by seahorse XFe24 analyser based assay
# [16] = molecular target: T1, Amyloid-beta precursor protein; assay: Inhibition of amyloid beta (1 to 42)-induced paralysis in transgenic Caenorhabditis elegans CL4176 expressing human amyloid beta (1 to 42) assessed as paralyzed worms at 200 uM treated for 49 hrs at 25 degreeC by microscopic analysis (reference value: 87 %); parameters: scale not given: the % may be the effect or the level left
# [17] = system: Mus musculus; assay: Cognitive enhancing effect in APP/PS1 double mutant-transgenic C57BL/6 mouse model assessed as increase in number of hidden escape platform crossings at 1 mg/kg, iv; assay type: functional, organism-based
# [18] = system: Caenorhabditis elegans; assay: Effect on ace-1 mRNA expression in Caenorhabditis elegans CL4176; assay type: functional
# [19] = system: Caenorhabditis elegans; assay: Effect on sod-3 mRNA expression in Caenorhabditis elegans CL4176 at 50 uM by qRT-PCR analysis; assay type: functional
# Procedure, shortened: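 CL4176 qRT-PCR of skn-1 or sod-3. RNA extracted with Trizol, EvaGreen qRT-PCR run for 40 cycles (95 °C 5 s, 60 °C 5 s). Normalized to ama-1 by the 2^−ΔΔCt method. Three independent RNA/cDNA preparations, run in triplicate.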
# [20] = system: Caenorhabditis elegans; assay: Inhibition of AChE in Caenorhabditis elegans CL4176 assessed as enzyme activity at 100 uM after 48 hrs by DTNB reagent based colorimetric analysis (reference value: 272.49 +/- 14.6 units/L)
# Procedure, shortened: (§4)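 Transgenic CL4176 worms kept on NGM plates with compound (0, 25, 50, 100 µM) at 25 °C for 48 h. Lysates made by sonication in 0.1 M phosphate buffer pH 7.4 and centrifuged at 13000 rpm for 5 min. AChE activity in the supernatant was measured with a kit, read as absorbance at 412 nm, given in Units/L normalized to protein concentration, mean ± S.D.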
# [21] = system: Caenorhabditis elegans; assay: Inhibition of AChE in Caenorhabditis elegans CL4176 assessed as enzyme activity at 50 uM after 48 hrs by DTNB reagent based colorimetric analysis (reference value: 272.49 +/- 14.6 units/L); procedure, shortened: as §4
# [22] = molecular target: T1, Amyloid-beta precursor protein; assay: Inhibition of amyloid beta (1 to 42)-induced paralysis in transgenic Caenorhabditis elegans GMC101 L3 expressing human amyloid beta (1 to 42) assessed as reduction in fluorescence intensity at 50 uM incubated for 2 days by fluorescence based confocal microscopic analysis relative to control; conditions: time 2.0 day; procedure, shortened: as §2
smiles,measurement,setting,value
Oc1cc(CN(Cc2ccccn2)Cc2ccccn2)cc(C[P+](c2ccccc2)(c2ccccc2)c2ccccc2)c1.[Br-],Activity,[1],Active
same,Activity,[2],Active
same,Activity,[3],Active
same,inhibition,[4],20%
same,Activity,[5],66%
same,inhibition,[6],Active
same,Activity,[7],28.14%
same,inhibition,[8],Active
same,Activity,[9],Active
same,Activity,[10],80.5%
same,inhibition,[11],Active
same,IC50,[12],12.5 µM
same,inhibition,[12],Dose-dependent effect
same,inhibition,[13],Active
same,Activity,[14],35%
same,Activity,[15],Active
same,Activity,[16],35%
same,Activity,[17],Active
same,Activity,[18],inactive
same,Activity,[19],inactive
same,Activity,[20],135 U/L
same,Activity,[21],166 U/L
same,inhibition,[22],43%
